p47phox inh = p47phox (human) inhibition | P14598 | p47phox/p22phox peptide binding, fluorescence polarization, 2 h | inhibition, % at 24.7 µM | actives 0.53% (n = 220,000) | AID 1274;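 active means inhibition above about 30%, limit read from the data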;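 further: 0% = p47phox with labelled peptide and 100% = labelled peptide alone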
Hck-Nef inh = human Hck-Nef kinase inhibition; P08631; Recombinant Hck-YEEI plus Nef, Z-Lyte FRET kinase assay; inhibition, % at 20 µM; actives 0.68% (n = 220,000); AID 463187;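 active means Hck-Nef kinase inhibition above about 50%, limit read from the data; inactive means inhibition below that limit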;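 further: 0% = DMSO with Hck plus Nef and 100% = Hck alone without Nef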
Target sequence (P08631 whole entry, looked up): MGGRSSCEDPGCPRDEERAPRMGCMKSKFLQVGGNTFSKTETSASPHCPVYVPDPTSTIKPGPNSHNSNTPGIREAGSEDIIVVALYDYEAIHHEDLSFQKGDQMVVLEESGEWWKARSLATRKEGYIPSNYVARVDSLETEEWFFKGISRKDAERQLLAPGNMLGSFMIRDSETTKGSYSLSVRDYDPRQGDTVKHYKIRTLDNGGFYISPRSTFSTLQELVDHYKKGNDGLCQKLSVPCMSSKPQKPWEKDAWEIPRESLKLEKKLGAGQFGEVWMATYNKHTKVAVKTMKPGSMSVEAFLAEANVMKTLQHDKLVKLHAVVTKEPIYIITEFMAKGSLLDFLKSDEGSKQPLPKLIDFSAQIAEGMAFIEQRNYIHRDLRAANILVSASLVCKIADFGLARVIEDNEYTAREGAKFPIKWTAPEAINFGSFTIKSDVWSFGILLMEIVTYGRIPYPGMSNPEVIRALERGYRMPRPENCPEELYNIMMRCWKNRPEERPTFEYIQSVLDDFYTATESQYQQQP
Arbovirus anti = arbovirus infection inhibition; arbovirus infection cell-based antiviral screen; inhibition, % at 10 µM; actives 0.37% (n = 200,000); in the data active means inhibition above about 30%
WT yeast gro inh = growth inhibition of WT yeast, mitochondrial fusion screen | inhibition, % at 10 µM | actives 2.1% (n = 190,000) | AID 1362 | mitochondrial fusion phenotypic screen, WT strain; in the data active means inhibition above about 58%; tested in S. cerevisiae
RAM network inh = inhibitors of the yeast RAM network; S. cerevisiae dse1pr::URA3 reporter, 5-FOA growth OD615, 2 d; analog-sensitive cbk1-as2 kinase mutant strain; inhibition, % at 50 µM; actives 1.8% (n = 190,000); AID 868;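 active means inhibition above a set limit, 3 SD over mean compound inhibition, cut at about 8.4% in these data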;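 further: 0% = DMSO-only wells with no growth and 100% = 10 µM 1-NA-PP1 full growth; inhibition rescues growth on 5-FOA so higher OD means more RAM inhibition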
Biofilm kill mix = mixture kills Candida albicans biofilm cells | C. albicans biofilm persisters + clotrimazole, fluorescence viability; primary screen in compound mixtures of four per well | inhibition, % at 7.6 µM | actives 0.02% (n = 120,000) | AID 1242;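 active means inhibition above 30.3% in the primary screen of four-compound pools, then above 30% when the compound was retested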;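 further: compounds exposed to preformed 24 h biofilms for 48 h; 0% = untreated biofilm control and 100% = clotrimazole plus chlorhexidine kill blank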
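Test system: C. albicans biofilms. Buffer or medium: RPMI/MOPS medium, pH 7.0. Timing: 48 h compound exposure at 37 °C. Technique: Alamar Blue fluorescence. Evaluation: percent inhibition of biofilm viability.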
Active calls of the source: *; . = not tested or not shown; ! = not active in a repeat. Compounds with a hit are over-represented: about 4.6% of the library has one in this group of screens.

SMILES	p47phox inh	Hck-Nef inh	Arbovirus anti	WT yeast gro inh	RAM network inh	Biofilm kill mix
Cc1ccc(C(=O)C2=C(O)C(=O)N(Cc3ccccc3)C2c2cccnc2)o1 (stereo not given)	55.4*	-0.4	0.6	-0.2	-0.4	.
Nn1c(=O)c2ccccc2n2c(SCc3ccc(C(F)(F)F)cc3)nnc12	-1.1	-3.3	-9.9	-19.3	8.6*	.
CC(C)(C)c1cc(/C=N/O)cc(C(C)(C)C)c1O	-3.4	28.4	17.4	79.8*	0.3	10.4
Cc1cc2c(o1)CC(C)(C)CC2=O	-1.2	-9.7	2.7	-17.1	1.0	11.1
O=C(COC(=O)CNS(=O)(=O)c1c(Cl)cccc1Cl)Nc1ccccc1Sc1ccccc1	-84.1	4.0	-3.6	9.2	7.9	13.7
Nc1nc(CCOc2ccc(F)cc2)cs1	39.5*	9.3	0.3	0.0	4.0	5.5
CN(C)c1ccc(N=Nc2nc3ccccc3n2C)cc1	-163.6	23.5	.	.	.	8.4
COc1ccc(N2CSC3=C(C#N)C(c4cc(OC)c(OC)cc4OC)CC(=O)N3C2)c(OC)c1 (stereo not given)	32.7*	-1.2	-11.0	5.5	0.1	.
Cc1ccc(S(=O)(=O)N2CCN(c3cnn(-c4ccccc4)c(=O)c3Cl)CC2)cc1	-9.0	0.6	-13.8	-13.2	4.2	4.4
CC(=O)C(C(C)=O)c1c(Cl)c(O)c(O)c2c(C(=O)c3ccccc3)coc12	-1.0	2.1	-43.0	55.6	6.2	.
O=C1c2ccccc2CCC12N=NCC2c1ccc(Cl)cc1 (stereo not given)	-9.1	0.9	3.6	6.0	1.9	.
COc1ccc2c(c1)CCC1=C2NC(=S)NC1c1ccc(N(C)C)cc1 (stereo not given)	-31.4	19.0	6.3	81.4*	0.0	1.7
O=C(/C=C/c1ccc(Cl)cc1)c1cccnc1	7.9	4.3	-42.5	10.2	1.0	.
Cc1cc(C)c(NS(=O)(=O)c2ccc3c(c2)NC(=O)CC(=O)N3)c(C)c1	-6.3	6.1	5.5	-7.3	1.1	13.7
Cc1ccc(-c2csc(NC(=O)c3cccc(S(=O)(=O)N4CCN(C)CC4)c3)n2)cc1	-22.7	3.4	35.1*	6.1	2.1	.
O=C1Nc2ccc([N+](=O)[O-])cc2C1(O)N1CCCCCC1 (stereo not given)	-17.3	0.9	-1.8	8.2	1.6	.
CCOc1cc(/C=C\[N+](=O)[O-])ccc1OCC(=O)Nc1ccccc1C	-6.3	3.1	-36.8	-8.0	-0.3	.
Cn1c(Oc2ccccc2NCc2cc(Br)ccc2O)cc(=O)n(C)c1=O	-8.1	1.9	31.5*	16.5	0.8	.
CCc1cccc(CC)c1NC(=O)C1SC(=Nc2ccccc2C)C(c2nc3ccccc3s2)=C1N (stereo not given)	-43.7	1.9	-22.4	35.6	8.8*	.
O=C(/C=C/c1cccc(Cl)c1)N1CCC(Cc2ccccc2)CC1	-10.8	1.4	-15.3	65.3*	7.7	20.8
CC(=O)c1cccc(NS(=O)(=O)c2ccc(N/C=C\C(=O)c3ccc(F)cc3)cc2)c1	-25.1	3.9	12.1	26.9	3.0	.
O=C(c1n[nH]c2ccccc12)N1CCN(S(=O)(=O)c2ccc3ccccc3c2)CC1	-7.6	0.0	9.2	77.4*	5.0	.
Cc1cc(C(=O)CSc2nnc(-c3ccco3)o2)c(C)n1Cc1ccco1	-9.5	11.8	31.1*	18.0	2.6	.
Clc1ccc(-c2ccc(/C=N/Nc3cc(N4CCOCC4)nc(N4CCOCC4)n3)o2)cc1	-5.2	20.7	-27.0	60.1*	2.5	13.7
O=c1ccn(CCCBr)c(=O)[nH]1	-3.7	8.1	.	.	.	16.7
SMILES	p47phox inh	Hck-Nef inh	Arbovirus anti	WT yeast gro inh	RAM network inh	Biofilm kill mix
O=c1cc(N2CCCCC2)c(-c2ccccc2)nn1Cc1ccc(Cl)cc1Cl	1.5	-2.0	-46.5	72.8*	7.7	.
O=C(Nc1ccc([N+](=O)[O-])cc1)Nc1ccc(N2CCOCC2)c2nonc12	-18.6	20.9	-33.7	78.9*	1.0	-1.7
O=C(NC(=S)Nc1ccc(Cl)cn1)C12CC3CC(CC(C3)C1)C2	-3.5	12.6	-0.3	73.1*	3.8	5.8
N#Cc1ccc(OCC(=O)n2cc(C(=O)c3cc(Cl)cc(Cl)c3O)cn2)cc1	-94.3	13.5	.	.	.	13.2
COc1ccc(CNC(=O)C(c2ccncc2)N(C(=O)Cc2cccs2)c2ccccc2)cc1 (stereo not given)	-7.2	0.3	-4.9	-2.2	6.7	7.6
O=C(Cc1ccc(S(=O)(=O)N2CCOCC2)s1)Nc1ccc2c(c1)CCC2	-17.9	-0.8	-8.9	8.6	9.4*	.
COCCN1C=C(C(=O)OC)C(c2ccccc2C(F)(F)F)C(C(=O)OC)=C1	-8.0	65.3*	1.0	4.9	1.1	.
CCOC1(c2ccccc2)CC1C(=O)N/N=C/c1cccc([N+](=O)[O-])c1 (stereo not given)	-3.1	25.1	.	.	.	9.4
Nc1nc2ccc(S(=O)(=O)N3CCCCC3)cc2s1	-3.8	-1.3	-15.0	69.9*	3.9	.
O=C(/C=C/c1ccccc1)C1C(=O)c2ccccc2C1=O	-51.3	1.1	1.9	15.8	4.5	16.9
COc1ccc(C2CC(C(F)(F)F)n3nc(C(=O)NCCCn4ccnc4)cc3N2)cc1OC (stereo not given)	-1.0	-0.4	-3.9	5.2	0.1	.
CCOC(=O)C1=C(O)/C(=C/c2ccc(OCC(=O)O)c(OCC)c2)SC1=Nc1ccc(C)cc1	-61.4	20.7	17.6	19.3	7.1	6.5
O=C(CSc1nc2cc(Cl)ccc2c(=O)n1Cc1ccco1)Nc1ccc(S(=O)(=O)N2CCOCC2)cc1	-43.6	3.3	3.5	-8.7	9.1*	11.7
Cc1ccc(NC(=S)NC(=O)c2ccc(-c3ccc(Cl)cc3)o2)c(O)c1	-27.1	2.1	-20.5	2.7	10.1*	8.6
Cc1cc(C)nc(SCC(=O)Nc2nc(-c3ccccc3)c(-c3ccccc3)o2)n1	-24.2	-2.0	-3.8	54.0	5.0	14.9
NC(=O)c1ccc(Sc2nnc(-c3cccs3)n2CC2CCCO2)c([N+](=O)[O-])c1 (stereo not given)	-0.4	3.6	1.5	-30.8	3.0	7.7
O=C(N/N=C/c1cccc(OCC(=O)N2CCCC2)c1)C(=O)Nc1ccccc1F	0.2	4.7	-5.6	-6.1	2.2	4.2
CCOC(=O)c1c(-c2ccccc2)csc1NC(=O)CCN1CCOCC1	3.1	-1.4	8.4	56.6	0.4	15.7
CCCN=C1N/C(=C\c2ccco2)C(=O)N1c1ccccc1	-9.6	25.5	1.0	-1.6	0.1	.
COc1ccc(C)cc1NC(=S)N1CCN(S(C)(=O)=O)CC1	-5.2	3.8	0.2	-13.8	0.4	6.1
CCOc1cc(N2CCOCC2)c(OCC)cc1NC(C)C(=O)N1CCN(CC)CC1 (stereo not given)	66.7*	18.7	-2.8	7.3	1.6	10.5
O=C(Nc1nc(-c2ccccn2)cs1)C1CC1	-4.8	23.7	-6.0	9.8	0.6	.
CCCOP(=O)(OCCC)C(Nc1ccc(C(C)C)cc1)c1ccc([N+](=O)[O-])cc1 (stereo not given)	-8.9	0.8	-25.3	73.7*	9.4*	.
O=C(NCc1ccc(Cl)cc1)NCC(F)(F)F	-21.3	1.4	-1.3	-3.7	1.7	3.2
CCc1nn2cc(C(=O)c3ccccc3O)cnc2c1-c1ccc(F)cc1	5.8	10.4	41.1*	39.2	6.0	7.7
Nc1ccnn1Cc1ccncc1	-5.7	15.2	-5.4	-18.8	0.1	0.6

Compound activity: PubChem BioAssay, several laboratories
